Screening results deposited in PubChem BioAssay by several laboratories.
In the library only some 2.8% were active in any assay of this set; here they are far more common.
NPY-Y1 antag: blocks the human neuropeptide Y Y1 receptor; P25929; HEK293-CNG Y1 cells, membrane potential fluorescence; NPY at EC95, then isoproterenol; inhibition, % at 3.6 µM; hit rate 1% among 200,000; AID 1040;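 active = inhibition above the campaign mean inhibition of all tested compounds plus 3 SD, cut at about 20% in these data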;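 also: 0% = DMSO wells given NPY plus isoproterenol and 100% = isoproterenol alone without NPY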
Target sequence (P25929 whole entry, looked up): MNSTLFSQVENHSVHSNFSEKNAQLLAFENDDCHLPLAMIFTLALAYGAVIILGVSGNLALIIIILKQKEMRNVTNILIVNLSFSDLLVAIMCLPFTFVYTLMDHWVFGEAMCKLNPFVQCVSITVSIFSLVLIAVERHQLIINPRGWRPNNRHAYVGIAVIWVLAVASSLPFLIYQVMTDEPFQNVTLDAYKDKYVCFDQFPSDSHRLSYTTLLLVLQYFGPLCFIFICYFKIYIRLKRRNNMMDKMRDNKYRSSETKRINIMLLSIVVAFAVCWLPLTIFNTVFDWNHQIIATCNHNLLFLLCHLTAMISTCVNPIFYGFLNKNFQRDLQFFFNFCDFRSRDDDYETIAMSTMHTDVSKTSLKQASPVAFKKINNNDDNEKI
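Material: Y1- and CNG-channel-expressing HEK293 cells / Probe or stimulus: NPY 25 nM then isoproterenol 1 µM plus Ro 20-1724 25 µM / Doses: 3.6 µM single dose, DMSO 0.4% / Schedule: compound incubation 1 h at room temperature, readout 45 min post-stimulation / Signal: membrane potential fluorescence / Benchmarks: isoproterenol-only wells as full block versus NPY-plus-isoproterenol wells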
NPY-Y1 PAM-ag: potentiators or agonists of human neuropeptide Y receptor Y1; activation, % at 3.6 µM; AID 1304; hit rate 0.37% among 220,000; NPY-Y1 expressing cells, potentiator/agonist activation; P25929; in the data active = activation above about 33%, passing the limit was not always enough;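 also: cells stimulated with NPY at EC10 then isoproterenol at EC100; 0% = low agonist plus stimulus and 100% = saturating agonist plus stimulus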
NPY-Y2 PAM-ag: human NPY-Y2 potentiation or agonism, primary screen; P49146; cells expressing NPY-Y2, potentiator/agonist read-out; activation, % at 3.6 µM; hit rate 0.45% among 220,000; in the data active = activation above about 27%;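 also: cells stimulated with NPY near EC25 plus isoproterenol at EC100; 0% = vehicle plus submaximal agonist and 100% = vehicle plus saturating agonist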
EP2 antag: blocks the human prostaglandin E2 receptor EP2. P43116. C6 glioma cells expressing human EP2, cAMP TR-FRET; cells stimulated with saturating PGE2. inhibition, % at 25 µM. hit rate 0.52% among 260,000;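 active = percent inhibition above 40 after rounding to a whole number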;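 also: rat C6 glioma host cells with rolipram phosphodiesterase inhibitor present; the protocol text gives 20 µM as final concentration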
EP2 modulator: modulators of human EP2 prostaglandin E2 receptor; P43116; EP2-expressing cells, cAMP HTRF FRET, PGE2 co-stimulation; induction, % at 25 µM; hit rate 0.83% among 260,000; AID 940;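 active = compounds whose cAMP rise, as percent of the full-agonist control response, exceeds 60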;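 also: rat C6 glioma line stably carrying human EP2 under a CMV promoter; the protocol text gives 20 µM as final concentration; 100% = response of wells given 1 µM PGE2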
NPY-Y2 antag: antagonists of human neuropeptide Y receptor Y2 | NPY-Y2 expressing cells, antagonist mode | inhibition, % at 2.7 µM | hit rate 0.99% among 140,000 | AID 793; in the data active = inhibition above about 17%;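 also: 0% = vehicle with agonist challenge and 100% = reference antagonist with challenge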
Starred values were filed as active, the others as inactive; . = no result shown; ! = not confirmed by another sample.

SMILES	NPY-Y1 antag	NPY-Y1 PAM-ag	NPY-Y2 PAM-ag	EP2 antag	EP2 modulator	NPY-Y2 antag
CCc1ccc2[nH]c(=O)c(C(c3nnnn3C3CCCC3)N3CCN(Cc4ccccc4)CC3)cc2c1 (stereo not drawn)	.	.	.	12	-2	.
Cc1ccc(S(=O)(=O)CCc2nnc(NC(=O)CCn3nnc4ccccc43)s2)cc1	.	.	.	10	6	.
O=c1oc2ccccc2c(O)c1/C=N/c1ncccn1	.	.	.	7	.	.
CN(C(=O)CN1C(=O)[C@@H]2CCCN2C(=O)c2ccccc21)C1CCCCC1	.	.	.	2	19	.
Clc1ccc(-c2cc3ccccc3nc2N2CCCC2)cc1	8	-21	-5	10	64*	4
CC(C)(C)c1ccc(O)c(CN(Cc2cc(C(C)(C)C)ccc2O)c2ccccc2)c1	.	.	.	55*	5	.
c1cn2c(Nc3ccc4c(c3)OCCO4)c(-c3ccc(N4CCOCC4)cc3)nc2cn1	.	18	-19	3	-1	.
Fc1ccc(CN(CCCN2CCOCC2)Cc2cccnc2)cc1F	.	.	.	5	0	.
Cc1ccc(/C=C2/C(=O)ON=C2c2ccccc2)o1	.	11	7	80*	-50	.
O=C(/C=C/c1ccc2c(c1)OCO2)Nn1cnnc1	.	.	.	24	2	.
COc1ccc(C(=O)Nc2ccc(Cl)cc2C(=O)NCc2ccco2)cc1	25*	-77	-42	4	54	19*
O=C(CSc1nnc(-c2ccc3c(c2)OCO3)n1-c1ccccc1)c1ccccc1	0	10	0	1	34	7
CCCCn1c(SCc2ccc(Cl)cc2)nc2c1c(=O)[nH]c(=O)n2C	-9	-42	0	10	52	0
CCCCn1c(=N)n(CC(O)COc2cccc(C)c2)c2ccccc21 (stereo not drawn)	31*	-26	-22	19	-9	54*
Cc1cccc(C)c1Nc1c(-c2ccc(N3CCOCC3)cc2)nc2cnccn12	.	84*	71*	8	-49	.
CC1CCN(C(=O)Cn2c(=O)n(Cc3ccc4c(c3)OCO4)c(=O)c3ccccc32)CC1	5	7	-2	15	22	6
CC(=O)c1sc(-c2ccccc2)cc1NS(=O)(=O)c1ccccc1	.	-14	2	81*	-21	.
Clc1ccc(-n2c(SC/C=C/c3ccccc3)nnc2-c2cccnc2)cc1	23*	-43	-17	10	-9	30*
Cc1ccc(NC(=S)N/N=C/c2c(C)[nH]c3ccccc23)cc1	-11	51*	37*	25	-41	.
COc1ccc(-c2nnc(SCC(=O)c3ccccc3)o2)cc1OC	.	.	.	10	10	.
Cc1sc2nc(C3CC3)n(C3CCN(C(=O)C4CC=CCC4)CC3)c(=O)c2c1C (stereo not drawn)	.	.	.	.	23	.
CO[C@@H]1/C=C\O[C@]2(C)Oc3c(C)c(O)c4c(O)c(c(CN5CCN(C)CC5)c(O)c4c3C2=O)NC(=O)C(C)=C/C=C\[C@@H](C)[C@@H](O)[C@H](C)[C@@H](O)[C@H](C)[C@H](OC(C)=O)[C@@H]1C	.	.	.	40*	28	.
COc1ccc(CNCCC(c2ccccc2)c2ccc3c(c2)OCO3)cc1 (stereo not drawn)	34*	6	-3	.	-31	17*
CCOC(=O)c1cnc(SC(C)C(=O)Nc2ccc(C(C)=O)cc2)nc1N (stereo not drawn)	.	.	.	12	-47	.
Cc1nc2scc(-c3cccs3)c2c(=O)n1-n1cccc1	7	-4	1	14	34	4
SMILES	NPY-Y1 antag	NPY-Y1 PAM-ag	NPY-Y2 PAM-ag	EP2 antag	EP2 modulator	NPY-Y2 antag
Cc1ccc(-n2c(-c3ccc(Br)cc3)c[n+]3c2CCc2ccc4cccnc4c2-3)cc1	54*	-74	-29	11	-23	70*
Cc1cc2ccccc2c[n+]1CC(O)C[n+]1cc2ccccc2cc1C	.	.	.	55*	18	.
Cc1ccc2[nH]c3c(=O)n(N)c(C)nc3c2c1	-5	-3	-1	4	-17	.
COc1ccc2cc(C)c3nn(CN4CCCC(O)C4)c(=O)n3c2c1 (stereo not drawn)	.	.	.	.	2	.
CCN(CC)c1ccc(CN2CCc3c(nc(C)[nH]c3=O)C2)cc1	.	.	.	9	-17	.
CC(C)(C)OC(=O)COc1cc(OCC(=O)OC(C)(C)C)c2c(=O)cc(-c3ccccc3)oc2c1	46*	-31	-30	29	2	33*
CCOC(=O)CN(C(=O)CSc1nnc(COc2ccc(OC)cc2)n1C)c1ccccc1	-14	112*	103*	11	-21	0
COc1ccc(-n2c(SCc3ccc([N+](=O)[O-])cc3)nnc2-c2ccccc2)cc1	99*	-98	-6	4	23	112*
O=C1C(NS(=O)(=O)c2cccs2)=C(N2CCOCC2)C(=O)c2ccccc21	.	3	-9	5	8	.
COc1ccc(-n2cc(CNCC3CCOCC3)c(-c3cccc(F)c3)n2)cc1	9	-19	-5	4	-51	.
Nc1ccccc1-c1n[nH]c(=S)s1	10	-20	-10	67*	0	.
C=CCn1c2ccccc2n2c(C(=O)CC)c(-c3ccccc3)nc12	.	.	.	13	19	.
C=CCn1c(=NC(=O)c2ccco2)sc2cc(C(=O)OC)ccc21	10	-9	5	5	11	12
CN(C)Cc1ccc(CN[C@@H]2CCC(=O)N[C@H]2c2cc(F)cc(F)c2)cc1	.	.	.	11	3	.
O=C(O)CCCNC1=NCCC1	42*	16	4	12	7	4
COC(=O)[C@H]1CCc2ccccc2N1C(C)=O	.	.	.	.	-31	.
COc1cccc(CN2CCC(N(CCc3ccccc3)Cc3ccccc3)CC2)c1OC	35*	-30	-1	5	4	31*
O=C(Nc1ccc(Cl)cc1)c1sccc1-n1cccc1	5	-15	-7	-1	63*	.
CCN(c1ccccc1)S(=O)(=O)c1ccc(Cl)c(NC(=O)Nc2ccc(Cl)cc2C#N)c1	-5	20	-1	3	61*	2
Cc1cc(Nc2cccc(F)c2)nc(-c2ccccc2O)n1	-9	40*	42*	19	-32	-5
S=c1[nH]nc(C2CCCCC2)n1/N=C/c1ccc(Br)s1	-4	0	-7	7	63*	1
CCCCC[C@H](O)/C=C/[C@H]1[C@H](O)CC(=O)[C@@H]1CCCCCCC(=O)O	.	.	.	13	.	.
CCOC(=O)N1CCN(CC(O)COc2ccccc2C(C)C)CC1 (stereo not drawn)	-10	79*	59*	8	17	2
CC1c2ccsc2CCN1Cc1cccc(OCC2CCCO2)c1 (stereo not drawn)	.	.	.	5	19	.
O=S(=O)(O)c1ccc2c(N=Nc3cccc4ccccc34)c(O)c(S(=O)(=O)O)cc2c1	.	.	.	57*	-17	.
CN(Cc1ccccc1)C(=O)CC(c1ccccc1)c1cc(Cl)ccc1O (stereo not drawn)	3	21	19	.	61*	0
